Screening data deposited in PubChem BioAssay by Johns Hopkins Ion Channel Center.
TRPC6 inh: mouse TRPC6 channel inhibitors, primary screen, cell-based, HEK293, membrane potential dye; ACh-evoked depolarization; stronger effect = lower value; B-score at 10 µM; 310,000 compounds, 1.1% hits;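 active means B-score under library mean minus 3 SD, initial fluorescence not abnormally high, positive integrated signal ratio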;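 further: B-score derived from integrated fluorescence ratio over the kinetic read; more negative B-score means stronger inhibition of depolarization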
TRPC4 agonist: activators of mouse TRPC4 channel, primary screen, Fluo4 calcium, HEK293 TRPC4beta/mu-opioid cells; AID 2237, 2010; Fluo4 calcium fluorescence; stronger effect = higher value; 310,000 compounds, 0.49% hits; B-score at 10 µM;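 active means B-score above 5 SD of library B-scores, and initial fluorescence ratio not above library mean plus 5 SD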;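 further: positive B-score marks a calcium rise read as TRPC4 activation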
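Assay system: HEK293 stable line with TRPC4beta plus mu-opioid receptor; schedule: 45 min room-temperature Fluo4 loading, 110 s read; technique: kinetic Fluo4 calcium fluorescence; evaluation: integrated baseline-normalised fluorescence ratio, converted to per-well B score; controls: buffer (low) and maximal DAMGO (high)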
TRPC4 block: inhibitors of mouse TRPC4 channel, primary screen, Fluo4 calcium, HEK293 TRPC4beta/mu-opioid cells; Short transient receptor potential channel 4 (Mus musculus), Q9QUQ5; DAMGO-evoked Fluo4 calcium flux; stronger effect = lower value; B-score at 10 µM; 300,000 compounds, 0.39% hits;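 active means B-score over 3 SD under the library average, no early fluorescence shift, positive overall ratio signal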
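Material: HEK293 cells with stable TRPC4beta plus mu-opioid receptor expression / Probe or stimulus: DAMGO in two steps, submaximal then maximal / Compound: single concentration per test compound / Technique: kinetic Fluo4 fluorescence imaging of calcium influx / Read-out: per-well B score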
Kir21 inh: inhibitors of mouse Kir2.1 inward-rectifier potassium channel | Inward rectifier potassium channel 2 (Mus musculus), P35561 | HEK293-Kir2.1, FluxOR thallium flux fluorescence; stronger effect = lower value | B-score at 10 µM | 310,000 compounds, 0.85% hits;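 active means fluorescence ratio B-score at or below minus 3 SD of library scores, with starting-brightness B-score within 2 SD, cut at about -4.2 in these data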;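 further: channel flux triggered by added potassium and thallium sulfate stimulus; B-score of peak minus minimum fluorescence over baseline after thallium stimulus; more negative B-score means stronger Kir2.1 block with less thallium influx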
Target sequence (P35561 whole entry, looked up): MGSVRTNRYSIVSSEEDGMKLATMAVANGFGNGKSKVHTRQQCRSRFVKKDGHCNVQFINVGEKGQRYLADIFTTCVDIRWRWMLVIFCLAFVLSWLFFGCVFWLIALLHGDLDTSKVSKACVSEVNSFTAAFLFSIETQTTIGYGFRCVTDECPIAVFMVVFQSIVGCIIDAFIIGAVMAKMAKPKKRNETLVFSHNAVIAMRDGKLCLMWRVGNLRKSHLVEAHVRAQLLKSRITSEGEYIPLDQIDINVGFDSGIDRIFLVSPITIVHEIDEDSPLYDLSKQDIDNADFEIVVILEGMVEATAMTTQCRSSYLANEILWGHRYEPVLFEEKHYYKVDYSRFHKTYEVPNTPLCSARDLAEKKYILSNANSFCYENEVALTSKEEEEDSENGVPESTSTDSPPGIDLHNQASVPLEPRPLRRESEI
TRPC6 act: mouse TRPC6 channel activators, primary screen, cell-based, HEK293, membrane potential dye. Short transient receptor potential channel 6 (Mus musculus), Q61143. HEK293-TRPC6 membrane potential dye fluorescence; stronger effect = higher value. B-score at 10 µM. 310,000 compounds, 0.13% hits. AID 2550, 2010;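 active means B-score of the integrated fluorescence ratio above library mean plus 3 SD, and starting fluorescence ratio within library mean plus 5 SD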;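 further: higher score means more depolarization so channel activation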
TRPC4 PAM: positive allosteric modulators of TRPC4, primary screen, cell-based, mouse TRPC4beta, HEK293 mu-opioid, Fluo-4 calcium; Short transient receptor potential channel 4 (Mus musculus), Q9QUQ5; DAMGO EC20, Fluo-4 Ca2+ flux; stronger effect = higher value; B-score at 10 µM; 310,000 compounds, 0.42% hits; AID 2227, 2009;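 active means B-score of calcium response area above 5 SD of library B-scores, with initial fluorescence ratio within 5 SD of library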
TRPC4 sel inh 2: second selectivity test of TRPC6 inhibitors: effect on mouse TRPC4 | shares compounds with TRPC6 inh | inhibition, % at 10 µM | AID 2776 | HEK293 TRPC4/MOR, membrane potential dye fluorescence; channel activated by saturating DAMGO dose | 920 compounds, 42% hits;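 active means compounds whose fluorescence signal differed from control wells by over 3 SD, either direction, in both duplicate plates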
TRPC4 spec: mouse TRPC4 modulation by TRPC6 hits, confirmation, selectivity assay for TRPC6 inhibitor project, cell-based, HEK293 TRPC4/mu-opioid, membrane potential dye | membrane potential fluorescence | shares compounds with TRPC6 inh | activity change, negative = inhibition, % at 10 µM | 920 compounds, 61% hits | AID 2777, 2010;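 active means rise or fall in signal beyond 3 SD of buffer-only wells in both replicate plates, either sign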;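 further: integrated kinetic ratio of fluorescence range over baseline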
HEK293 MPD ctr 2-1: nonspecific membrane potential effects, parental HEK293, confirmation, counter-screen for TRPC6 inhibitor project, cell-based, second counter screen; shares compounds with TRPC6 inh; parental HEK293 membrane potential dye fluorescence; maximal acetylcholine challenge after compound addition; signal change vs control, % at 10 µM; 920 compounds, 31% hits; AID 2779, 2010;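 active means membrane potential signal moving either way by over 3 SD of the maximum-effect control, in both duplicate plates, meaning non-specific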
HEK293 MPD ctr-1: membrane potential modulation in parental HEK293, confirmation, counter-screen for TRPC6 inhibitor project, cell-based; shares compounds with TRPC6 inh; membrane potential signal change, % at 10 µM; 920 compounds, 60% hits; parental HEK293 membrane potential dye fluorescence; AID 2780, 2010;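 active means membrane potential signal shifting up or down by more than 3 SD of buffer-only wells, on both duplicate plates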
HEK293 MPD ctr-2: parental HEK293 membrane potential modulation, confirmation, counter-screen for TRPC6 modulator project, cell-based; shares compounds with TRPC6 inh; membrane potential dye fluorescence; membrane potential signal change, % at 10 µM; 2,400 compounds, 51% hits;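 active means membrane potential signal moves up or down beyond 5 SD from buffer-only wells, on both duplicate plates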
HEK293 MPD ctr 2-2: second check of TRPC6 modulator effects in parental HEK293 cells. 2,400 compounds, 14% hits. shares compounds with TRPC6 inh. membrane potential dye fluorescence; after compound, maximal acetylcholine stimulation. inhibition, % at 10 µM. AID 488926;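 active means membrane potential signal drops by more than 5 SD from the mean control signal, in both duplicate plates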
TRPC4/MOR mod: TRPC4 modulation by TRPC6 hit compounds, confirmation, selectivity assay for TRPC6 modulator project, cell-based, HEK293 TRPC4/mu-opioid, membrane potential dye, mouse; shares compounds with TRPC6 inh; membrane potential fluorescence; percent change from control (negative = decrease, positive = increase), % at 10 µM; 2,400 compounds, 69% hits; AID 488927, 2010;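 active means membrane potential signal moved up or down beyond 5 SD of buffer control wells, in both duplicate plates, actives on both sides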
TRPC4/MOR inh 2: second check of whether TRPC6 modulators also affect mouse TRPC4; 2,400 compounds, 55% hits; inhibition, % at 10 µM; HEK293 TRPC4/mu-opioid, membrane potential dye fluorescence; stimulated with maximal-effect DAMGO; shares compounds with TRPC6 inh;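 active means drop in membrane potential signal beyond 5 SD of the control wells in both duplicate plates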;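 further: TRPC4 counter screen for TRPC6 hits run under conditions tuned for TRPC6 not TRPC4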
TRPC6 inh conf: mouse TRPC6 channel inhibitors, confirmation, HEK293 cells, membrane potential dye, duplicate | shares compounds with TRPC6 inh | ACh-evoked depolarization | AID 488960, 2010 | 3,300 compounds, 43% hits | inhibition, % at 10 µM;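 active means fluorescence ratio falls more than 5 SD below the full-stimulation control mean, in both duplicate runs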;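 further: integrated fluorescence ratio of peak minus minimum over baseline after agonist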
TRPC6 act conf: mouse TRPC6 channel activators, confirmation, HEK293 cells, membrane potential dye, duplicate. shares compounds with TRPC6 inh. HEK293-TRPC6 membrane potential dye fluorescence, FDSS. 2,800 compounds, 11% hits. activation, % at 10 µM;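 active means ratio signal rise beyond 5 SD above unstimulated control wells' mean, seen in both duplicate runs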
Hits are given with their value. An excerpt weighted towards active compounds, which were near 2.9% of everything screened.

`CCCOc1ccc(C(=O)NNC(=S)NC(=O)c2ccccc2[N+](=O)[O-])cc1` gave TRPC6 inh inactive, TRPC4 agonist inactive, TRPC4 block inactive, Kir21 inh inactive, TRPC6 act inactive and TRPC4 PAM inactive.
Cc1ccc(C2=NS(=O)(=O)N(C)C(C(=O)Nc3ccc4c(c3)OCO4)=C2)cc1 was read as TRPC6 inh inactive, TRPC4 agonist inactive, TRPC4 block inactive, Kir21 inh inactive, TRPC6 act inactive and TRPC4 PAM inactive.
For CCN(CC)CCC#CC(O)(c1ccccc1)c1ccccc1 the results were TRPC6 inh -8.85, TRPC4 agonist inactive, TRPC4 block inactive, Kir21 inh inactive, TRPC6 act inactive, TRPC4 PAM inactive, TRPC4 sel inh 2 inactive, TRPC4 spec 6.4%, HEK293 MPD ctr 2-1 -9.0%, HEK293 MPD ctr-1 8.6% and TRPC6 inh conf 63.1%.
Screening Brc1ccc(-c2c[n+]3c(n2-c2ccccc2)SCC3)cc1 returned TRPC6 inh -7.24, TRPC4 agonist inactive, TRPC4 block inactive, Kir21 inh inactive, TRPC6 act inactive, TRPC4 PAM inactive, TRPC4 sel inh 2 inactive, TRPC4 spec -14.9%, HEK293 MPD ctr 2-1 -20.5%, HEK293 MPD ctr-1 -228.5%, TRPC6 inh conf inactive and TRPC6 act conf inactive.
Cc1ccc(-n2cc(CN3CCNC(=O)CC3)c(-c3cccc(C)c3)n2)cc1 was read as TRPC6 inh inactive, TRPC4 agonist inactive, TRPC4 block inactive, Kir21 inh inactive, TRPC6 act inactive and TRPC4 PAM inactive.
COc1ccc(C(=O)C2CCCN(Cc3cccn3-c3nccs3)C2)cc1OC (centres undefined) was read as TRPC6 inh -5.2, TRPC4 agonist inactive, TRPC4 block inactive, Kir21 inh inactive, TRPC6 act inactive, TRPC4 PAM inactive, HEK293 MPD ctr-2 inactive, HEK293 MPD ctr 2-2 inactive, TRPC4/MOR mod inactive, TRPC4/MOR inh 2 68%, TRPC6 inh conf inactive and TRPC6 act conf inactive.
For CC1CCCCN1C(=O)C1CCN(S(=O)(=O)c2ccc(-n3cnnn3)cc2)CC1 (centres undefined) the results were TRPC6 inh inactive, TRPC4 agonist inactive, TRPC4 block inactive, Kir21 inh inactive, TRPC6 act inactive and TRPC4 PAM inactive.
CCN(CC)c1ccc(NC(=O)C2CCCC2)cc1 was read as TRPC6 inh -5.77, TRPC4 agonist inactive, TRPC4 block inactive, Kir21 inh inactive, TRPC6 act inactive, TRPC4 PAM inactive, HEK293 MPD ctr-2 inactive, HEK293 MPD ctr 2-2 inactive, TRPC4/MOR mod inactive, TRPC4/MOR inh 2 inactive, TRPC6 inh conf inactive and TRPC6 act conf inactive.
Screening O=C(NCCc1ccccc1)C1CCCN(S(=O)(=O)c2cccs2)C1 (centres undefined) returned TRPC6 inh inactive, TRPC4 agonist inactive, TRPC4 block inactive, Kir21 inh inactive, TRPC6 act inactive and TRPC4 PAM inactive.
Screening Cc1ccc(N2C(=O)CSC2c2cccnc2)cc1F (centres undefined) returned TRPC6 inh -6.74, TRPC4 agonist inactive, TRPC4 block inactive, Kir21 inh inactive, TRPC6 act inactive, TRPC4 PAM inactive, TRPC4 sel inh 2 inactive, TRPC4 spec inactive, HEK293 MPD ctr 2-1 inactive, HEK293 MPD ctr-1 inactive, TRPC6 inh conf inactive and TRPC6 act conf inactive.
`CC(C)c1ccc(N2C=Nc3ccc(C(C)C)cc3C2)cc1` gave TRPC6 inh inactive, TRPC4 agonist inactive, TRPC4 block inactive, Kir21 inh inactive, TRPC6 act inactive and TRPC4 PAM inactive.
Screening COC(=O)C1=C(C)N(c2cc(C)cc(C)c2)/C(=C/c2ccc(O)cc2)C1=O returned TRPC6 inh -7.68, TRPC4 agonist inactive, TRPC4 block inactive, Kir21 inh inactive, TRPC6 act inactive, TRPC4 PAM inactive, HEK293 MPD ctr-2 inactive, HEK293 MPD ctr 2-2 inactive, TRPC4/MOR mod -16.0%, TRPC4/MOR inh 2 67.0%, TRPC6 inh conf inactive and TRPC6 act conf inactive.
